Compound activity from PubChem BioAssay.
UPR CHOP act – activators of apoptotic arm of unfolded protein response (CHOP) | CHO-CHOP luciferase reporter, UPR activation, luminescence; percent of tunicamycin response over DMSO baseline | activation, % at 10 µM | 0.34% of 330,000 active | AID 449763;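 active = at 10 µM dose, activation of 40% or more, normalized to positive control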;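 note: 100% = tunicamycin at 10 µg/mL and 0% = DMSO alone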
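Material: CHO-CHOP cells, stable luciferase reporter of PERK-eIF2a-CHOP signalling; quantity: 500 reporter cells seeded per well; buffer or medium: F12 medium containing 10% fetal bovine serum; compound: one dose, 10 µM in 0.5% DMSO; incubation: 6 h compound treatment, 37 °C; measured by: Steady-Glo luciferase luminescence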
B2AR ag – agonists of human beta-2 adrenergic receptor inducing internalization. P07550. Am2.2-beta2AR cells, FAP receptor internalization, flow cytometry. response, % (test concentration not listed). 0.43% of 340,000 active. AID 504454;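 active = response above a set limit, near 3 SD of response in nonfluorescent compounds, cut at about 42% in these data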
Target sequence (P07550 whole entry, looked up): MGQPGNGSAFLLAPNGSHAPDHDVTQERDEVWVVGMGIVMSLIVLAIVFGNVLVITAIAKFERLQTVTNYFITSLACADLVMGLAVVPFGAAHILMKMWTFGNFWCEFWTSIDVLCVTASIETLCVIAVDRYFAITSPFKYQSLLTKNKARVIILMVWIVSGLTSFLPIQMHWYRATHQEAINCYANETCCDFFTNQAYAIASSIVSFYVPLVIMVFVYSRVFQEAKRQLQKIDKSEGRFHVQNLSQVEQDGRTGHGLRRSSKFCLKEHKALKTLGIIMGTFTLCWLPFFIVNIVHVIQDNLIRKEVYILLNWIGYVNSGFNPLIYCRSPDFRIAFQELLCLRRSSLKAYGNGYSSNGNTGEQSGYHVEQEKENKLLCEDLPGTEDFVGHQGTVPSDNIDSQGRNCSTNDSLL
VLA-4 inh – inhibition in a human VLA-4 binding assay; inhibition, % (about 7 µM as worked out from the volumes in the protocol); AID 2557; VLA-4 expressing cells, ligand binding flow cytometry; 0.2% of 330,000 active; P13612; in the data active = inhibition above about 50%
XBP1 UPR activ – activators of adaptive arm of unfolded protein response (XBP1); activation, % at 20 µM; 0.33% of 330,000 active; CHO-XBP1 luciferase reporter, IRE1-XBP1 UPR activation, luminescence; percent of tunicamycin response, DMSO as zero;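 active = versus positive control, 20 µM dose yields 30% or more activation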;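 note: 100% = tunicamycin at 10 µg/mL and 0% = DMSO only wells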
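Assay system: IRE1-XBP1 luciferase reporter CHO line. Input: 1000 cells/well. Buffer or medium: F12 with 10% serum. Doses: 20 µM, 1% DMSO. Times: overnight seeding at 37 °C, 6 h compound treatment at 37 °C. Technique: Steady-Glo luciferase glow luminescence, 10 min after reagent addition.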
CHOP inh – CHOP inhibition in unfolded protein response | CHO-K1 CHOP-promoter luciferase, tunicamycin-induced, 15-18 h | inhibition, % at 10 µM | 3.8% of 220,000 active | AID 2732;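 active = compounds that reduced the stress-induced luciferase reporter signal by more than about 70% of percent inhibition, limit read from the data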;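 note: 0% = tunicamycin plus vehicle and 100% = wells without tunicamycin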
CHOP confirm – confirmation of CHOP induction inhibitors; AID 504437; CHO-CHOP promoter luciferase reporter, tunicamycin-induced, luminescence; shares compounds with CHOP inh; inhibition, % at 10 µM; 45% of 2,100 active;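 active = mean of three repeat readings of reporter signal inhibition above a set limit, cut at about 70% in these data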;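 note: 0% = tunicamycin plus vehicle and 100% = wells lacking tunicamycin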
Active calls of the source: *; · = no result given. The full list was thinned out, with hits kept by preference.

SMILES	UPR CHOP act	B2AR ag	VLA-4 inh	XBP1 UPR activ	CHOP inh	CHOP confirm
Cc1cc(NC(=O)/C(C#N)=C\c2ccc(-c3ccc(SC(F)F)cc3)o2)n(-c2ccccc2)n1	·	11	·	·	·	·
Cc1ccc(SCCNS(=O)(=O)c2ccc(F)cc2)cc1	2	4	12	-1	97*	6
CCCC[C@@H](CNC)NC[C@H](NCCCCC1CCCCC1)C(C)C	6	28	3	25	·	·
CCCC(=O)NC(Nc1cc(C(F)(F)F)ccc1Cl)C(Cl)(Cl)Cl (stereo not drawn)	0	10	16	2	97*	50
OC(CN1CCN(c2ccccc2Cl)CC1)c1ccccc1 (stereo not drawn)	0	2	15	-3	·	·
O=C(CSc1nnc2ccccn12)Nc1ccc2c(c1)OCO2	1	-6	0	-2	-9	·
CCCCC(=O)N1C/C=C\[C@H](c2ccc(OC)cc2)N(Cc2ccc(F)cc2)C(=O)[C@@H]1C	0	-1	22	0	·	·
O=c1c2cc(Br)ccc2nc(-c2cccc(C(F)(F)F)c2)n1O	0	5	4	-1	99*	-14
Cc1ccc(CN2C(=O)N/C(=C/c3ccc4c(c3)n(C)c(=O)n4C)C2=O)cc1	0	·	-281	3	106*	55
COc1ccc(C(C(=O)NC2CCCCC2)N(C(=O)CCl)c2ccc(Cl)cc2)cc1 (stereo not drawn)	1	-22	19	-4	107*	27
CCOc1ccc(NC(=O)COc2ccc(C(=O)NCCc3ccccc3)cc2)cc1	2	7	2	-3	-14	·
Cc1ccc(-c2ccc(/C=C3\C(=O)ON=C3c3ccccc3)o2)c([N+](=O)[O-])c1	25	18	42	-3	111*	80*
Cc1ccc(CNCC(O)(c2ccccc2)c2ccc(Cl)cc2)cc1 (stereo not drawn)	·	31	·	·	99*	135*
CC1(C)CCCN(Cc2c(O)ccc3c(=O)c(-c4nc5ccccc5s4)c(N)oc23)C1	5	7	-14	-1	104*	2
O=C1c2cccc3c([N+](=O)[O-])ccc(c23)C(=O)N1c1ccccn1	-6	-114	-276	-8	101*	84*
COc1ccc(C2=C/C(=C/c3cccnc3)C(=O)O2)cc1OC	0	26	0	0	105*	14
Cc1c(NC(=S)NC(=O)c2sc3ccccc3c2Cl)cccc1C(=O)O	-3	-10	0	-5	-4	·
Cc1cccc(NC(=S)N2CCC(NC(=O)C3CCCCC3)CC2)c1	-1	-6	-3	-5	·	·
CCS/C(N)=N/N=C/c1cc(C)ccc1O	8	-9	4	0	-7	·
Cc1cccc(N2CCN(c3cccc(C)c3)C2c2cccnc2)c1	3	0	-7	-3	·	·
C[C@H](NC(=O)c1[nH]cnc1C(=O)Nc1ccc(Cl)cc1)C(=O)OC(C)(C)C	1	-2	30	-2	105*	91*
Cc1ccc(/C=C(\NC(=O)c2ccc(C)cc2)c2nc(=S)[nH][nH]2)cc1	-2	5	4	-3	110*	4
COc1ccccc1OCc1nnc(SCC(=O)Nc2nnc(C3CC3)s2)n1C	2	8	7	-4	·	·
CC(=O)Nc1ccc(NC(=O)CS(=O)(=O)c2cn(CC(=O)N3CCCC3)c3ccccc23)cc1	1	-11	-8	-3	·	·
COc1ccc(OC[C@@H](O)CNC(=O)c2cccc3c2C(=O)c2ccc(Cl)cc2S3(=O)=O)cc1	0	16	14	-2	·	·
SMILES	UPR CHOP act	B2AR ag	VLA-4 inh	XBP1 UPR activ	CHOP inh	CHOP confirm
NC(N)=N/N=C/c1ccc(OCc2ccccc2Cl)cc1	5	53*	25	6	97*	-14
Cc1cccc(NC(=O)CSc2cccc3cccnc23)c1C	2	-2	23	-2	·	·
Cc1ccc2nc(NC(=O)CCn3c(=O)sc4ccccc43)sc2c1	3	-12	5	-2	98*	2
COC(=O)Cn1c(=NC(=O)c2nc3ccccc3s2)sc2cc(S(N)(=O)=O)ccc21	2	-19	1	4	104*	-30
Nc1ncnc2c1ncn2C1O[C@H](CO)[C@@H](O)[C@@H]1O (stereo partly drawn)	-1	2	19	-8	·	·
CN(C)c1ccnc(Nc2ccccc2)c1C#N	-2	4	-1	-4	11	·
O=C(Nc1cccc(Cl)c1Cl)c1cc(S(=O)(=O)NCCc2ccccc2)ccc1F	0	3	20	-2	97*	88*
Cc1cc(NC(=O)CN2C(=O)NC3(CCCCCC3)C2=O)ccc1Br	-1	4	0	3	·	·
CCOC(=O)C1CCN(C(=O)c2ccccc2NC(=O)C2=C(C)OCCS2)CC1	-2	1	14	-5	·	·
N#C/C(=C\c1cccc([N+](=O)[O-])c1)C(=O)Nc1cccnc1	2	2	7	1	-10	·
COc1ccc(NCC(O)COc2ccc(C(C)(C)C)cc2)cc1 (stereo not drawn)	-1	-5	12	5	104*	57
O=C1CC(Sc2nnnn2-c2ccccc2)C(=O)N1c1cccc(Cl)c1 (stereo not drawn)	2	8	33	-7	110*	111*
O=c1oc2ccccc2c(Cl)c1CN1CCCCC1	-10	1	9	-10	107*	123*
CC(=O)N1CCN(CC(=O)Nc2cc(S(=O)(=O)N3CCCCC3)ccc2C)CC1	-2	5	38	2	·	·
Clc1ccc(CN2C3=NCCCN3c3ccccc32)cc1Cl	3	-4	1	-3	-5	·
N/C(Cc1ccc(Cl)cc1)=N\OC(=O)Cc1ccc([N+](=O)[O-])cc1	2	1	5	-2	2	·
Cc1ccc(C(C)NC(=O)c2ccncc2)c(C)c1 (stereo not drawn)	5	8	14	-3	·	·
Cc1ccc(NCC(=O)N/N=C/c2cccc(Oc3ccccc3)c2)cc1	2	7	0	-3	101*	85*
O=c1oc2ccc(Cl)cc2cc1-c1nnc(Nc2cccc(C(F)(F)F)c2)s1	-1	9	-37	0	-8	·
O=c1c2ccccc2sn1-c1ccc(S(=O)(=O)N2CCCCC2)cc1	6	10	1	-3	·	·
O=C(Nc1ccc([N+](=O)[O-])cc1)Nc1ccc(OC(F)F)c(Cl)c1	·	15	-2	·	106*	125*
O=C(Nc1ccccc1C(=O)Nc1ccccn1)c1cc(F)c(F)cc1Cl	0	-12	-6	-1	·	·
CCOC(=O)c1c(NC(=O)COC(=O)Cn2cnc3c2c(=O)n(C)c(=O)n3C)sc(C)c1CC	-2	0	-13	1	·	·
CCc1ccc(OCC(=O)NC(NC(=S)Nc2ccccc2)C(Cl)(Cl)Cl)cc1 (stereo not drawn)	4	5	2	0	105*	105*
